From PMC9426946 (Biochimica et biophysica acta. Proteins and proteomics, 2022)

B1: β-casein: bovine β-casein, protein substrate (protein, UniProt P02666 16-224, looked up)
Beta-casein: RELEELNVPGEIVESLSSSEESITRINKKIEKFQSEEQQQTEDELQDKIHPFAQTQSLVYPFPGPIPNSLPQNIPPLTQTPVVVPPFLQPEVMGVSKVKEAMAPKHKEMPFPKYPVEPFTESQSLTLTDVENLHLPLPLLQSWMHQPHQPLPPTVMFPPQSVLSLSQSKVLPVPQKAVPYPQRDMPIQAFLLYQEPVLGPVRGPFPIIV

How the values were obtained:
CTRB1 D236R = CTRB1 D236R (Homo sapiens, UniProt P17538, D236R/Y164H); test: Michaelis-Menten kinetics on p-nitroanilide peptide substrates; type: biochemical; conditions: for kcat/KM, CTRB1 D236R / kcat, CTRB1 D236R / Km: 0.1 M Tris-HCl pH 8.0, 1 mM CaCl2, 0.05% Tween-20; for kcat, CTRB1 D236R / Km: average of two independent measurements; for Km: read-out: KM, CTRB1 D236R
Sequence of CTRB1 D236R (P17538 19-263 Y164H/D236R): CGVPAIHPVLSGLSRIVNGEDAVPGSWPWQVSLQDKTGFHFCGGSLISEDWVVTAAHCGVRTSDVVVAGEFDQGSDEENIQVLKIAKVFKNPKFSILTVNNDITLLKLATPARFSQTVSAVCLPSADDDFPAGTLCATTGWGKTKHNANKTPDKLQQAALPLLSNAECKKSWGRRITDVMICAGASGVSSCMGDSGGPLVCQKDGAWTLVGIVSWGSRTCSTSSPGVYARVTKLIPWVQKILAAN
In short: (§1)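 Suc- and H-Ala-Ala-Pro-Phe-pNA were used at 8–1050 µM, from DMSO stocks calibrated by complete chymotryptic hydrolysis. Reactions were started by adding enzyme to 1 or 5 nM final. p-Nitroaniline release was followed at 410 nm for 3–5 min (ε 8,800 M-1cm-1), with rates taken from linear portions. KM and Vmax came from hyperbolic fits, averaging two independent measurements. Human enzymes were recombinant Y164H forms, ecotin-titrated.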

CTRB1 = CTRB1 (Homo sapiens, UniProt P17538, Y164H); test: as above; type: biochemical; conditions: for kcat/KM, CTRB1 / Km: 0.1 M Tris-HCl pH 8.0, 1 mM CaCl2, 0.05% Tween-20; for Km: read-out: KM, CTRB1, average of two independent measurements
Sequence of CTRB1 (P17538 19-263 Y164H): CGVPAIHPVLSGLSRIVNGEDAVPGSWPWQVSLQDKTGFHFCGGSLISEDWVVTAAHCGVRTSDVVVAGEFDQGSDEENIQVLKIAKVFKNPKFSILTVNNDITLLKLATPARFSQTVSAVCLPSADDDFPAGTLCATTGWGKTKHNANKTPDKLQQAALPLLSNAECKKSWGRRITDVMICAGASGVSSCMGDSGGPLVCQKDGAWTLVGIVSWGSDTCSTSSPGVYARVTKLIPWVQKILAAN
In short: as §1

CTRB2 [1] = target: T1, CTRB2 (Homo sapiens, UniProt Q6GPI1, Y164H); test: as above; type: biochemical; conditions: for kcat/KM, CTRB2 / kcat, CTRB2 / Km: 0.1 M Tris-HCl pH 8.0, 1 mM CaCl2, 0.05% Tween-20; for kcat, CTRB2 / Km: average of two independent measurements; for Km: read-out: KM, CTRB2
T1 sequence (Q6GPI1 19-263 Y164H): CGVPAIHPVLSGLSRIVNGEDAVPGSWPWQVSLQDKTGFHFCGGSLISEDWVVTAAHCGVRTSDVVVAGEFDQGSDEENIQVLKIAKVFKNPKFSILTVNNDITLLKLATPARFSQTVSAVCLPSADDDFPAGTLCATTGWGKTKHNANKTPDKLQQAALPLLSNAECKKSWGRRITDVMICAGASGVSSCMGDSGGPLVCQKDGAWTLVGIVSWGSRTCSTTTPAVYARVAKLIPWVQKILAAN
In short: as §1

bCTRA = bCTRA (Bos taurus, UniProt P00766); test: as above; type: biochemical, bovine; conditions: for kcat/KM, bCTRA / kcat, bCTRA / Km: 0.1 M Tris-HCl pH 8.0, 1 mM CaCl2, 0.05% Tween-20; for kcat, bCTRA / Km: average of two independent measurements; for Km: read-out: KM, bCTRA
In short: as §1

CTRB1 S242T = CTRB1 S242T (Homo sapiens, UniProt P17538, S242T/Y164H); test: as above; type: biochemical; conditions: 0.1 M Tris-HCl pH 8.0, 1 mM CaCl2, 0.05% Tween-20; for kcat, CTRB1 S242T / Km: average of two independent measurements; for Km: read-out: KM, CTRB1 S242T
Sequence of CTRB1 S242T (P17538 19-263 Y164H/S242T): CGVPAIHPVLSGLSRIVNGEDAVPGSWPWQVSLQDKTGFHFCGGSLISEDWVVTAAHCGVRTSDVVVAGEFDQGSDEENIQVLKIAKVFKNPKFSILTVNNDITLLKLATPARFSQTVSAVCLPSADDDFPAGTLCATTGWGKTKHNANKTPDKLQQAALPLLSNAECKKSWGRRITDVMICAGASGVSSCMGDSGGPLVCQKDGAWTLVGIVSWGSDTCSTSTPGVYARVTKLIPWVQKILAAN
In short: as §1

human CTRB2 = conditions: read-out: KD on human CTRB2; prior observations; cited from earlier work
[2] = target: chymotrypsin B1 (Homo sapiens) (UniProt P17538); conditions: cited from earlier work
Sequence of chymotrypsin B1 (Homo sapiens) (P17538 34-164, chain 2 of 2): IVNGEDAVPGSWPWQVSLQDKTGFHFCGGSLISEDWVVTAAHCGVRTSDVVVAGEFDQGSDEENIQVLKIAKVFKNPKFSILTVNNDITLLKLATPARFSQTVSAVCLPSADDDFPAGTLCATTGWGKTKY
Sequence of chymotrypsin B1 (Homo sapiens) (P17538 167-263, chain 3 of 2): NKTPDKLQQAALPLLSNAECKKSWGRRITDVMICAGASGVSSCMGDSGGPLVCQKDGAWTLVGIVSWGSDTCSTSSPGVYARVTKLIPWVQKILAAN

CTRB2 [3] = target: T1, CTRB2; test: Casein digestion by chymotrypsins; type: biochemical; conditions: 0.2 mg/mL β-casein, 5 nM enzyme, 0.1 M Tris-HCl pH 8.0, 1 mM CaCl2, 37°C; SDS-PAGE densitometry, two experiments
[4] = relative to Suc-Ala-Ala-Pro-Phe-p-nitroanilide

Molecule | kcat/KM, CTRB1 D236R (CTRB1 D236R) [M⁻¹ s⁻¹] | kcat, CTRB1 D236R (CTRB1 D236R) [s⁻¹] | Km (CTRB1 D236R) [µM] | kcat/KM, CTRB1 (CTRB1) [M⁻¹ s⁻¹] | Km (CTRB1) [µM] | kcat/KM, CTRB2 (CTRB2 [1]) [M⁻¹ s⁻¹] | kcat, CTRB2 (CTRB2 [1]) [s⁻¹] | Km (CTRB2 [1]) [µM] | kcat/KM, bCTRA (bCTRA) [M⁻¹ s⁻¹] | kcat, bCTRA (bCTRA) [s⁻¹] | Km (bCTRA) [µM] | kcat/KM, CTRB1 S242T (CTRB1 S242T) [M⁻¹ s⁻¹] | kcat, CTRB1 S242T (CTRB1 S242T) [s⁻¹] | Km (CTRB1 S242T) [µM] | also measured
Suc-Ala-Ala-Pro-Phe-p-nitroanilide [Suc-AAPF-pNA] | 2e+06 | 36.0 | 17.9 | 160000 | 219 | 1.3e+06 | 26.1 | 20.4 | 790000 | 36.9 | 46.6 | 180000 | 38.4 | 220 | kcat/KM of CTRB1 D236R relative to CTRB1 (CTRB1 D236R; more efficient than CTRB1): 12.5 fold; kcat/KM of CTRB2 relative to CTRB1 (CTRB2 [1]; more efficient than CTRB1): 8.1 fold; kcat/KM of bCTRA relative to CTRB1 (bCTRA; more efficient than CTRB1): 5 fold
Schistocerca gregaria proteinase inhibitor 2 [wild-type SGPI-2] |  |  |  |  |  |  |  |  |  |  |  |  |  |  | Kd (human CTRB2): 0.16 nM
SGPI-2 (from UniProt O46162) |  |  |  |  |  |  |  |  |  |  |  |  |  |  | Kd [2]: 1.1 nM
H-Ala-Ala-Pro-Phe-p-nitroanilide [H-AAPF-pNA] | 45000 | 9.64 | 214 | 40000 | 575 | 36000 | 10.9 | 304 | 55000 | 20.3 | 371 | 39000 | 21.3 | 550 | reduction in kcat/KM on removal of the Suc group, CTRB1 (CTRB1; [4]): 4 fold; reduction in kcat/KM on removal of the Suc group, CTRB2 (CTRB2 [1]; [4]): 36 fold
B1 |  |  |  |  |  |  |  |  |  |  |  |  |  |  | digestion activity of CTRB2 relative to CTRB1 (CTRB2 [3]): 2.3 fold
